Our source for the activation values is PubChem BioAssay AID686992 (Broad Institute, 2013).

The structures appear in SMILES notation. The whole screen tested about 260,000 compounds, of which about 960 (0.37%) were called active.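 How the source made its calls: active means mean E-selectin-positive cell signal at least 10% of the positive control, reached in at least 60% of replicates, without over 20% cell loss; inconclusive means no rule given, readout overlaps actives, possibly toxicity-flagged; inactive means the rest, including those meeting only one limit.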 The sample as a whole holds a higher share of actives than the screen did.

Chain of E-selectin (Homo sapiens) (P16581 whole entry, looked up): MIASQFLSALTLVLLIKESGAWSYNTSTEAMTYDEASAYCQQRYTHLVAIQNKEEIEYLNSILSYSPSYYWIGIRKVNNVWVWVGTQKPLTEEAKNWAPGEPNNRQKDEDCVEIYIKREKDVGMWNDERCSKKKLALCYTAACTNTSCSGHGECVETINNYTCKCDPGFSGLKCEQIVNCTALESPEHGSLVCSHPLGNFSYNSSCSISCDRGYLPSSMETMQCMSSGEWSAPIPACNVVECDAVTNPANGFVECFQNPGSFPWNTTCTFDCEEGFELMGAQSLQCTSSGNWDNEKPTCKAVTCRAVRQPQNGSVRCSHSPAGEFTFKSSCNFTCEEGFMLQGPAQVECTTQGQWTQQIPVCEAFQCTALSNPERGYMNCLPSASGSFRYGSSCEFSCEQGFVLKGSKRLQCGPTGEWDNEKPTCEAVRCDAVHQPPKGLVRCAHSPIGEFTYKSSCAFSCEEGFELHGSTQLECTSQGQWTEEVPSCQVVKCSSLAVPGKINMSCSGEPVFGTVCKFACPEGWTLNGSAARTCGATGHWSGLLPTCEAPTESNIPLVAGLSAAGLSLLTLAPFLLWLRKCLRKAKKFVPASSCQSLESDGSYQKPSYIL

For the test, the target named is E-selectin (Homo sapiens) (UniProt P16581). The experiment in a line: E-selectin induction in HUVECs, primary screen, imaging, HUVEC, immunofluorescence imaging, single point (AID 686992).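 Further: signal is the percent of cells scored E-selectin positive by PE staining.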 Particulars: at 7.58 µM, active compounds read high, normalized: neutral wells 0, TNF-alpha wells 100. Put shortly:
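Read-out basis: % PE-positive cells; Test system: HUVEC primary endothelial cells; Technique: immunofluorescence imaging; Dosing: single-point compound dose.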
As for `COc1ccccc1S(=O)(=O)N[C@@H]1CC[C@H](CCn2cc(C3CCCC3)nn2)O[C@H]1CO`, the activation is -0.101% (inactive).

On to `C[C@H]1CN([C@@H](C)CO)C(=O)Cc2cc(NC(=O)CCC(F)(F)F)ccc2O[C@H]1CN(C)C(=O)NC1CCCCC1`, for which the activation is 0.0445% (inactive).

Turning to `C=CCC[C@H](CCCCC)OC(=O)/C=C/[C@H](O)[C@@H](O)C[C@@H](O)CC=C`, the activation was -5.32% (inactive).

For the molecule `CC(C)NC(=O)Nc1ccc2c(c1)C(=O)N([C@@H](C)CO)C[C@@H](C)[C@H](CN(C)Cc1ccc(-c3ccccc3)cc1)O2`, the activation is 0.764% (inactive).

`C[C@@H]1CCCCO[C@@H](CN(C)C(=O)CCCN(C)C)[C@H](C)CN([C@@H](C)CO)C(=O)c2cc(NC(=O)Nc3ccccc3)ccc2O1`: the activation is -0.0275% (inactive).

On to `CC1(C)OC(=O)C2=C(C[C@@H](C3CCCC3)O[C@@H]2c2ccc(Cl)cc2)O1`, for which the activation was -0.0095% (inactive).

For `CN(C)C(=O)c1ccc(-c2ccccc2[C@H]2[C@@H](CO)N(C(=O)C3CCCCC3)[C@H]2C#N)cc1`, the activation is 0.141% (inactive).

On to `COc1cccc(C(=O)Nc2ccc3nc4n(c(=O)c3c2)CCCCC4)c1`, for which the activation was 0.059% (inactive).

With `COc1cccc(-c2cc3nc(NCCOc4ccccc4Cl)n(C)c(=O)c3s2)c1`, the activation is -0.11% (inactive).

On to `O=S1(=O)CCN(C2CCCCCCCCCCC2)CC1`, for which the activation is -0.851% (inactive).

For the molecule `O=C(C[C@H]1CC[C@@H]2[C@H](COC[C@H](O)CN2CCC(F)(F)F)O1)NCC1CC1`, the activation was -0.0615% (inactive).

`COc1ccc(S(=O)(=O)NCCOc2ccccc2)cc1F`: the activation is -0.118% (inactive).

With `O=C(O)C1CCC(CNS(=O)(=O)c2ccc(Br)cc2)CC1` (configuration not stated), the activation is -0.071% (inactive).

As to `COc1ccc(C2=NN(C(=O)c3ccccc3C(=O)O)C(c3ccccc3O)C2)cc1` (configuration not stated), the activation is 55.5% (active).

Take `COc1ccc(C2=NN(C(C)=O)C(c3ccccc3)C2)cc1` (configuration not stated): the activation was 0.176% (inactive).

As for `COC(=O)C[C@H]1CC[C@H]2[C@@H](COc3ccc(NC(=O)Nc4cccc(F)c4)cc3C(=O)N2C)O1`, the activation was -0.114% (inactive).

With `COc1ccc(S(=O)(=O)N(C)C[C@H]2Oc3ccc(NC(=O)Nc4c(C)noc4C)cc3C(=O)N([C@@H](C)CO)C[C@@H]2C)cc1`, the activation is 43.2% (active).

`O=C(NC[C@H]1[C@@H](c2ccccc2)[C@H](CO)N1CC1CC1)c1cccnc1`: the activation was 0.036% (inactive).

`CCC(=O)Nc1ccc2c(c1)C(=O)N(C)[C@@H]1CC[C@@H](CC(=O)NCCN3CCCCC3)O[C@@H]1CO2`: the activation is -0.0795% (inactive).

As for `O=C(CN1CCOCC1)NC[C@@H]1N[C@@H](CO)[C@@H]1c1ccc(-c2ccccc2)cc1`, the activation is 0.253% (inactive).

As to `Cc1ccc(CSc2nc(-c3ccccc3)c(C#N)c(=O)[nH]2)cc1`, the activation is 2.35% (inactive).

As for `CO[C@H]1CN(C)C(=O)c2ccc(NC(=O)CC(F)(F)F)cc2OC[C@H](C)N(C(=O)C2CC2)C[C@H]1C`, the activation is -0.112% (inactive).

For `Cc1c(CC(=O)NCC(=O)NCC(=O)O)c(=O)oc2cc3oc4c(c3cc12)CCCC4`, the activation was 44.8% (active).

As to `CCOCCCn1c(NN)nc2ccccc2c1=O`, the activation is -0.132% (inactive).

On to `CCOc1ccc(NC(=O)CC2C(=O)N(c3ccccc3)C(=O)N2CCOC)cc1` (configuration not stated), for which the activation is -0.224% (inactive).

`C[C@@H]1CN([C@H](C)CO)C(=O)c2cccc(NC(=O)Nc3ccccc3)c2O[C@@H]1CN(C)C(=O)NC1CCCCC1`: the activation is 0.168% (inactive).

As for `CCc1nc2c(OCCOc3ccccc3)cccn2c1N(C)C(=O)c1ccc(OC)cc1`, the activation was -0.197% (inactive).

For `Cc1ccc(C)c(C(O)c2ncc(-c3cccc4ccccc34)[nH]2)c1` (configuration not stated), the activation was -0.22% (inactive).

For `O=S(=O)(NCC1CC1)c1ccc(F)c(Cl)c1`, the activation is -0.0605% (inactive).

On to `COc1ccc(N2CCN(C(=O)CNC(=O)c3ccc(Br)o3)CC2)cc1`, for which the activation is -0.05% (inactive).

For the molecule `C[C@H]1CN([C@@H](C)CO)C(=O)c2cccc(NC(=O)c3cnccn3)c2O[C@@H]1CN(C)Cc1ccc(Oc2ccccc2)cc1`, the activation is 0.0435% (inactive).

In the case of `COc1ccc(NC(=O)N(C)C[C@@H]2OCCCC[C@@H](C)Oc3ccc(NS(C)(=O)=O)cc3C(=O)N([C@@H](C)CO)C[C@H]2C)cc1`, the activation is 0.098% (inactive).

Take `CC(C)C[C@H]1CN([C@@H](Cc2ccccc2)CN2CCC[C@@H]2CN2C(=O)C(=O)NC[C@@H]2Cc2ccc(O)cc2)C(=O)C(=O)N1CCc1ccccc1`: the activation was 9.99% (inactive).

For `CCOC(=O)C(=Cc1ccccc1)C(=O)c1ccccc1`, the activation was -0.023% (inactive).

With `C[C@@H]1CN([C@H](C)CO)C(=O)c2c(c3ccccc3n2C)-c2ccccc2CO[C@@H]1CN(C)Cc1ccccc1C(F)(F)F`, the activation is 30.5% (active).

With `CN1C(=O)c2cc(NC(=O)C3CCOCC3)ccc2OC[C@@H]2O[C@H](CC(=O)NCc3ccccc3F)CC[C@H]21`, the activation was 99.5% (active).

Consider `CCc1ccc(N2CC(C(=O)Nc3ccc(S(=O)(=O)Nc4nccs4)cc3)CC2=O)cc1` (configuration not stated), for which the activation was 0.004% (inactive).

Turning to `Cc1ccc(Nc2nc(-c3sc(NC(=O)c4ccccc4)nc3C)cs2)cc1`, the activation was 0.138% (inactive).

As to `Nc1nc2c(ncn2[C@@H]2O[C@H](C(=O)N[C@@H](Cc3ccccc3)C(=O)NCc3ccccc3)[C@@H](O)[C@H]2O)c(=O)[nH]1`, the activation was -0.0025% (inactive).

As to `O=C(CNS(=O)(=O)c1ccccc1)N1CCN(C(=O)c2ccco2)CC1`, the activation was 0.056% (inactive).

Regarding `CN(Cc1cccc2ncccc12)C(=O)CC1C(=O)NCCN1Cc1ccc(F)cc1` (configuration not stated), the activation is 365% (active).

Turning to `COCCn1c(SCC(=O)c2[nH]c(C)c(C(C)=O)c2C)nc2ccccc2c1=O`, the activation is -0.059% (inactive).

Consider `O=C(NC1CCCC1)[C@@H]1[C@@H](CO)[C@@H]2Cn3c(ccc(-c4ccc(F)cc4)c3=O)[C@H]1N2Cc1cocn1`, for which the activation was 0.192% (inactive).

`C[C@H](CO)N1C[C@H](C)[C@H](CN(C)S(=O)(=O)c2ccccc2)Oc2c(NC(=O)Nc3ccccc3)cccc2C1=O`: the activation was 392% (active).

For `CCCNC(=O)c1cc2c(c(-c3cccc(-c4ccc(C#N)cc4)c3)n1)[C@@H](CCO)N(C(=O)CC)C2`, the activation is 1.79% (inactive).

As to `NC1=NC2(CCCCC2)N(c2ccc(F)cc2F)C(N)=N1`, the activation is 522% (active).

As for `Cc1ccc(S(=O)(=O)N2CCN(C(=O)Cc3sc(C)nc3-c3ccc(F)cc3)CC2)c(C)c1`, the activation is 62.2% (active).

On to `C[C@H](CO)N1C[C@H](C)[C@H](CN(C)C(=O)Nc2ccc(F)cc2)Oc2c(NC(=O)c3cnccn3)cccc2C1=O`, for which the activation was 0.893% (inactive).

As to `O=C1[C@@H](c2ccccc2)[C@@H](c2ccccc2)N1c1ccccc1`, the activation was -0.064% (inactive).

Regarding `C[C@H]1CN([C@@H](C)CO)C(=O)Cc2cc(NC(=O)Cc3cn(C)c4ccccc34)ccc2O[C@@H]1CN(C)Cc1ccc(C(F)(F)F)cc1`, the activation was 12.9% (inactive).

For the molecule `COc1cccc(-c2ccc3c(c2)N(Cc2ccccc2OC)C(=O)C(C)S3)c1` (configuration not stated), the activation is -0.102% (inactive).

For `Cc1nc(N2CCC(C)CC2)c2c(C)c(C(=O)Nc3cc(F)ccc3C)sc2n1`, the activation was 0.651% (inactive).

Take `C/C=C/c1cnc2c(c1)C(=O)N([C@@H](C)CO)C[C@H](C)[C@@H](CN(C)C(=O)C1CC1)O2`: the activation was 0.382% (inactive).

On to `O=C(Nc1ccc(S(=O)(=O)N2CCCCC2)cc1)C1CC(=O)N(c2ccc(F)cc2)C1` (configuration not stated), for which the activation is -0.119% (inactive).

`COc1ccc2sc(-c3ccc(N(C)C)cc3)c(C#CCO)c2c1`: the activation is 0.712% (inactive).

Regarding `O=C(NN=Cc1ccco1)C(=O)Nc1ccc(Cl)c([N+](=O)[O-])c1`, the activation is -0.0805% (inactive).

`O=C(Nc1ccc(Br)cc1)c1cc(S(=O)(=O)Nc2ccccn2)ccc1Cl`: the activation was 0.225% (inactive).

As for `COCC(=O)N1[C@H](C(=O)N2CCN(C)CC2)[C@@H](CO)[C@@H]2Cn3c(ccc(C4=CCCC4)c3=O)[C@@H]21`, the activation is 0.129% (inactive).

For the molecule `COc1ccc(S(=O)(=O)N(C)C[C@H]2Oc3ccc(NC(=O)Nc4c(C)noc4C)cc3C(=O)N([C@H](C)CO)C[C@H]2C)cc1`, the activation is 45.3% (active).

With `Cc1nc(-c2ccc(F)cc2)c(CC(=O)Nc2cc(S(=O)(=O)N3CCCCC3)ccc2C)s1`, the activation is -1.09% (inactive).

Take `CC(C)(C)OC(=O)N[C@H](C(=O)OC(C)(C)C)c1ccc(Br)cc1`: the activation is 0.0795% (inactive).

With `COc1ccc(S(=O)(=O)NCC(=O)NCc2cc(=O)n(C)c(=O)n2C)cc1F`, the activation is 79.6% (active).

With `CCN1C(=O)N[C@@H]2C[C@H](C(=O)N3CCCC3)[C@H](C)[C@H](c3ccccc3)C[C@@H]21`, the activation was -0.199% (inactive).

Regarding `COc1ccc(C(C)(O)c2nc(-c3ccc(C)c(C)c3)cs2)cc1` (configuration not stated), the activation was -0.298% (inactive).

For the molecule `COc1ccc(CN(C)C[C@H]2Oc3ccc(NC(=O)Cn4cnnn4)cc3CC(=O)N([C@@H](C)CO)C[C@@H]2C)cc1`, the activation is 52.1% (active).

`Cn1cnc(S(=O)(=O)N2C[C@@H](O)COC[C@H]3O[C@@H](CC(=O)NCc4ccc(F)cc4)CC[C@@H]32)c1`: the activation was -0.0625% (inactive).

For `COc1ccc(CCCNC(=O)C2Cc3c(-c4cccc(C(N)=O)c4)ccnc3O2)cc1` (configuration not stated), the activation is 0.751% (inactive).
